Assay results from different studies.
Lines come from different studies, so protocols differ.
Target: Mitogen-activated protein kinase 14 (MAPK14, Homo sapiens, UniProt Q16539)

| SMILES | test | conditions | measurement | result |
| --- | --- | --- | --- | --- |
| COc1ccc2oc(-c3ccc4nc(N)oc4c3)c/c(=N\c3ccccc3NC(=O)CCN)c2c1 | binding | 1 µM | remaining binding | 109% |
| CCCCC(=O)Nc1ccc(-c2ccc3ncn(CCC)c(=O)c3c2)cn1 | binding, competition with immobilised ligand | 0.5 µM | remaining binding | 88% |
| C=CC(=O)N1CCC([C@@H]2CCNc3c(C(N)=O)c(-c4ccc(Oc5ccccc5)cc4)nn32)CC1 | enzyme activity, inhibitor | 1 µM | inhibition | 1% |
| CN1CCN(C(=O)c2ccc(NC(=O)Nc3ccc(N(C)c4ccnc(Nc5ccc(CS(C)(=O)=O)cc5)n4)cc3)cc2)CC1 | binding, competition with immobilised ligand | 1 µM | remaining binding | 83% |
| C1=C/COCc2cc(ccc2OCCN2CCCC2)Nc2nccc(n2)-c2cccc(c2)COC/1 | cell-free assay | 0.1 µM | remaining signal | 89% |
| COc1ccc2[nH]c3c4[nH]c5ccc(OC)cc5c4c4c(c3c2c1)C(=O)NC4=O | binding, competition with immobilised ligand | 1 µM | remaining binding | 87% |
| CC#CC(=O)N1CCC[C@H]1c1nc(-c2ccc(C(=O)Nc3ccccn3)cc2)c2c(N)nccn12 | enzyme activity, inhibitor | 1 µM | inhibition | 0% |
| N#Cc1ccc(NC(=O)Nc2ccccc2)cc1 | cell-free assay, competition with immobilised ligand | 25 µM | remaining binding | 79% |
| C#Cc1cnc(Nc2ccnc(CO)c2)nc1Nc1ccccc1S(C)(=O)=NC#N (stereo not drawn) | cell-free assay | 1 µM | remaining signal | 91% |
